Test results taken from ChEMBL document CHEMBL4673330, “Preparations and antioxidant activities of sesamol and it's derivatives” (Bioorg Med Chem Lett, 2021).

Assay: Antioxidant activity assessed as hydroxyl radical scavenging rate at 1 g/L relative to control
Type: functional
In short: (§1)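 Hydroxyl radical scavenging was read as absorbance of the reaction solution at 510 nm by a fixed reaction time method. Derivatives were tested at 0.2–1.2 g/L, with sesamol as positive control. Values are means ± SD from at least eight independent experiments, each in triplicate (n = 3), with t-tests (p < 0.05).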

| SMILES | Activity [%] |
| --- | --- |
| O=C(Oc1ccc2c(c1)OCO2)c1cccc(Cl)c1Cl | 60.4 |
| O=C(Oc1ccc2c(c1)OCO2)c1ccc(Cl)cc1Cl | 69.9 |
| O=c1oc2ccc3c(c2c2ccccc12)OCO3 | 87.4 |

Assay: Antioxidant activity assessed as superoxide anion radical scavenging rate at 0.2 g/L relative to control
Type: functional
In short: (§2)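 Pyrocatechol autoxidation in weak alkaline medium produces a coloured intermediate and superoxide anion; the intermediate absorbs maximally at 320 nm. Scavenging rate was measured at 0.2–1.2 g/L, with sesamol as positive control. Values are means ± SD from at least eight independent experiments, each in triplicate (n = 3), with t-tests (p < 0.05).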

| SMILES | Activity [%] |
| --- | --- |
| O=C(Oc1ccc2c(c1)OCO2)c1cccc(Cl)c1Cl | 10.4 |
| O=C(Oc1ccc2c(c1)OCO2)c1ccc(Cl)cc1Cl | 11.4 |
| O=c1oc2ccc3c(c2c2ccccc12)OCO3 | 15.6 |

Assay: Antioxidant activity assessed as superoxide anion radical scavenging rate at 1 g/L relative to control
Type: functional
In short: as §2

| SMILES | Activity [%] |
| --- | --- |
| O=C(Oc1ccc2c(c1)OCO2)c1cccc(Cl)c1Cl | 59.9 |
| O=C(Oc1ccc2c(c1)OCO2)c1ccc(Cl)cc1Cl | 65.6 |
| O=c1oc2ccc3c(c2c2ccccc12)OCO3 | 90.2 |

Assay: Antioxidant activity assessed as superoxide anion radical scavenging rate at 0.4 g/L relative to control
Type: functional
In short: as §2

| SMILES | Activity [%] |
| --- | --- |
| O=C(Oc1ccc2c(c1)OCO2)c1cccc(Cl)c1Cl | 23.9 |
| O=C(Oc1ccc2c(c1)OCO2)c1ccc(Cl)cc1Cl | 26.2 |
| O=c1oc2ccc3c(c2c2ccccc12)OCO3 | 35.9 |

Assay: Antioxidant activity assessed as superoxide anion radical scavenging rate at 1.2 g/L relative to control
Type: functional
In short: as §2

| SMILES | Activity [%] |
| --- | --- |
| O=C(Oc1ccc2c(c1)OCO2)c1cccc(Cl)c1Cl | 60.5 |
| O=C(Oc1ccc2c(c1)OCO2)c1ccc(Cl)cc1Cl | 66.3 |
| O=c1oc2ccc3c(c2c2ccccc12)OCO3 | 91.1 |

Assay: Antioxidant activity assessed as hydroxyl radical scavenging rate at 0.8 g/L relative to control
Type: functional
In short: as §1

| SMILES | Activity [%] |
| --- | --- |
| O=C(Oc1ccc2c(c1)OCO2)c1cccc(Cl)c1Cl | 57.5 |
| O=C(Oc1ccc2c(c1)OCO2)c1ccc(Cl)cc1Cl | 66.6 |
| O=c1oc2ccc3c(c2c2ccccc12)OCO3 | 83.2 |

Assay: Antioxidant activity assessed as reduction in lipid peroxidation by measuring antiperoxide-index at 0.2 g/L by thiobarbituric acid method relative to control
Type: functional
Set-up: scale not given: the % may be the effect or the level left
In short: (§3)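 Anti-lipid-peroxidation (antiperoxide index, %) was tested at 0.2–1.2 g/L, with sesamol as positive control. Values are means ± SD from at least eight independent experiments, each in triplicate (n = 3), with t-tests (p < 0.05).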

| SMILES | Activity [%] |
| --- | --- |
| O=C(Oc1ccc2c(c1)OCO2)c1cccc(Cl)c1Cl | 11.3 |
| O=C(Oc1ccc2c(c1)OCO2)c1ccc(Cl)cc1Cl | 12.7 |
| O=c1oc2ccc3c(c2c2ccccc12)OCO3 | 15.8 |

Assay: Antioxidant activity assessed as reduction of potassium ferricyanide trivalent iron into potassium ferrocyanide bivalent iron and ferrous iron by measuring eliminate efficiency at 1.2 g/L relative to control
Type: functional
Set-up: scale not given: the % may be the effect or the level left
In short: (§4)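 Reducing capacity was read as absorbance at 700 nm, where higher absorbance means greater reducing ability. Tested at 0.2–1.2 g/L against sesamol as positive control. Values are means from at least eight independent experiments, each in triplicate (n = 3), with t-tests (p < 0.05).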

| SMILES | Activity [%] |
| --- | --- |
| O=C(Oc1ccc2c(c1)OCO2)c1cccc(Cl)c1Cl | 66.2 |
| O=C(Oc1ccc2c(c1)OCO2)c1ccc(Cl)cc1Cl | 75.7 |
| O=c1oc2ccc3c(c2c2ccccc12)OCO3 | 90.7 |

Assay: Antioxidant activity assessed as reduction of potassium ferricyanide trivalent iron into potassium ferrocyanide bivalent iron and ferrous iron by measuring eliminate efficiency at 0.4 g/L relative to control
Type: functional
Set-up: scale not given: the % may be the effect or the level left
In short: as §4

| SMILES | Activity [%] |
| --- | --- |
| O=C(Oc1ccc2c(c1)OCO2)c1cccc(Cl)c1Cl | 27 |
| O=C(Oc1ccc2c(c1)OCO2)c1ccc(Cl)cc1Cl | 30.9 |
| O=c1oc2ccc3c(c2c2ccccc12)OCO3 | 37 |

Assay: Antioxidant activity assessed as reduction of potassium ferricyanide trivalent iron into potassium ferrocyanide bivalent iron and ferrous iron by measuring eliminate efficiency at 0.2 g/L relative to control
Type: functional
Set-up: scale not given: the % may be the effect or the level left
In short: as §4

| SMILES | Activity [%] |
| --- | --- |
| O=C(Oc1ccc2c(c1)OCO2)c1cccc(Cl)c1Cl | 11.3 |
| O=C(Oc1ccc2c(c1)OCO2)c1ccc(Cl)cc1Cl | 12.9 |
| O=c1oc2ccc3c(c2c2ccccc12)OCO3 | 15.4 |

Assay: Antioxidant activity assessed as superoxide anion radical scavenging rate at 0.6 g/L relative to control
Type: functional
In short: as §2

| SMILES | Activity [%] |
| --- | --- |
| O=C(Oc1ccc2c(c1)OCO2)c1cccc(Cl)c1Cl | 45.4 |
| O=C(Oc1ccc2c(c1)OCO2)c1ccc(Cl)cc1Cl | 49.7 |
| O=c1oc2ccc3c(c2c2ccccc12)OCO3 | 68.3 |

Assay: Antioxidant activity assessed as reduction in lipid peroxidation by measuring antiperoxide-index at 0.6 g/L by thiobarbituric acid method relative to control
Type: functional
Set-up: scale not given: the % may be the effect or the level left
In short: as §3

| SMILES | Activity [%] |
| --- | --- |
| O=C(Oc1ccc2c(c1)OCO2)c1cccc(Cl)c1Cl | 48.8 |
| O=C(Oc1ccc2c(c1)OCO2)c1ccc(Cl)cc1Cl | 54.8 |
| O=c1oc2ccc3c(c2c2ccccc12)OCO3 | 68.2 |

Assay: Antioxidant activity assessed as superoxide anion radical scavenging rate at 0.8 g/L relative to control
Type: functional
In short: as §2

| SMILES | Activity [%] |
| --- | --- |
| O=C(Oc1ccc2c(c1)OCO2)c1cccc(Cl)c1Cl | 54.5 |
| O=C(Oc1ccc2c(c1)OCO2)c1ccc(Cl)cc1Cl | 59.7 |
| O=c1oc2ccc3c(c2c2ccccc12)OCO3 | 82 |

Assay: Antioxidant activity assessed as reduction of potassium ferricyanide trivalent iron into potassium ferrocyanide bivalent iron and ferrous iron by measuring eliminate efficiency at 1 g/L relative to control
Type: functional
Set-up: scale not given: the % may be the effect or the level left
In short: as §4

| SMILES | Activity [%] |
| --- | --- |
| O=C(Oc1ccc2c(c1)OCO2)c1cccc(Cl)c1Cl | 65.5 |
| O=C(Oc1ccc2c(c1)OCO2)c1ccc(Cl)cc1Cl | 74.9 |
| O=c1oc2ccc3c(c2c2ccccc12)OCO3 | 89.8 |

Assay: Antioxidant activity assessed as hydroxyl radical scavenging rate at 1.2 g/L relative to control
Type: functional
In short: as §1

| SMILES | Activity [%] |
| --- | --- |
| O=C(Oc1ccc2c(c1)OCO2)c1cccc(Cl)c1Cl | 61 |
| O=C(Oc1ccc2c(c1)OCO2)c1ccc(Cl)cc1Cl | 70.6 |
| O=c1oc2ccc3c(c2c2ccccc12)OCO3 | 88.2 |

Assay: Antioxidant activity assessed as reduction in lipid peroxidation by measuring antiperoxide-index at 0.4 g/L by thiobarbituric acid method relative to control
Type: functional
Set-up: scale not given: the % may be the effect or the level left
In short: as §3

| SMILES | Activity [%] |
| --- | --- |
| O=C(Oc1ccc2c(c1)OCO2)c1cccc(Cl)c1Cl | 27.1 |
| O=C(Oc1ccc2c(c1)OCO2)c1ccc(Cl)cc1Cl | 30.4 |
| O=c1oc2ccc3c(c2c2ccccc12)OCO3 | 37.9 |

Assay: Antioxidant activity assessed as reduction in lipid peroxidation by measuring antiperoxide-index at 0.8 g/L by thiobarbituric acid method relative to control
Type: functional
Set-up: scale not given: the % may be the effect or the level left
In short: as §3

| SMILES | Activity [%] |
| --- | --- |
| O=C(Oc1ccc2c(c1)OCO2)c1cccc(Cl)c1Cl | 58.6 |
| O=C(Oc1ccc2c(c1)OCO2)c1ccc(Cl)cc1Cl | 65.7 |
| O=c1oc2ccc3c(c2c2ccccc12)OCO3 | 81.8 |

Assay: Antioxidant activity assessed as hydroxyl radical scavenging rate at 0.4 g/L relative to control
Type: functional
In short: as §1

| SMILES | Activity [%] |
| --- | --- |
| O=C(Oc1ccc2c(c1)OCO2)c1cccc(Cl)c1Cl | 26.4 |
| O=C(Oc1ccc2c(c1)OCO2)c1ccc(Cl)cc1Cl | 30.7 |
| O=c1oc2ccc3c(c2c2ccccc12)OCO3 | 38.9 |

Assay: Antioxidant activity assessed as hydroxyl radical scavenging rate at 0.2 g/L relative to control
Type: functional
In short: as §1

| SMILES | Activity [%] |
| --- | --- |
| O=C(Oc1ccc2c(c1)OCO2)c1cccc(Cl)c1Cl | 11.1 |
| O=C(Oc1ccc2c(c1)OCO2)c1ccc(Cl)cc1Cl | 12.8 |
| O=c1oc2ccc3c(c2c2ccccc12)OCO3 | 16.1 |

Assay: Antioxidant activity assessed as reduction in lipid peroxidation by measuring antiperoxide-index at 1 g/L by thiobarbituric acid method relative to control
Type: functional
Set-up: scale not given: the % may be the effect or the level left
In short: as §3

| SMILES | Activity [%] |
| --- | --- |
| O=C(Oc1ccc2c(c1)OCO2)c1cccc(Cl)c1Cl | 64.4 |
| O=C(Oc1ccc2c(c1)OCO2)c1ccc(Cl)cc1Cl | 72.3 |
| O=c1oc2ccc3c(c2c2ccccc12)OCO3 | 90 |

Assay: Antioxidant activity assessed as hydroxyl radical scavenging rate at 0.6 g/L relative to control
Type: functional
In short: as §1

| SMILES | Activity [%] |
| --- | --- |
| O=C(Oc1ccc2c(c1)OCO2)c1cccc(Cl)c1Cl | 47.9 |
| O=C(Oc1ccc2c(c1)OCO2)c1ccc(Cl)cc1Cl | 55.5 |
| O=c1oc2ccc3c(c2c2ccccc12)OCO3 | 69.3 |

Assay: Antioxidant activity assessed as reduction in lipid peroxidation by measuring antiperoxide-index at 1.2 g/L by thiobarbituric acid method relative to control
Type: functional
Set-up: scale not given: the % may be the effect or the level left
In short: as §3

| SMILES | Activity [%] |
| --- | --- |
| O=C(Oc1ccc2c(c1)OCO2)c1cccc(Cl)c1Cl | 66.4 |
| O=C(Oc1ccc2c(c1)OCO2)c1ccc(Cl)cc1Cl | 74.5 |
| O=c1oc2ccc3c(c2c2ccccc12)OCO3 | 92.7 |

Assay: Antioxidant activity assessed as reduction of potassium ferricyanide trivalent iron into potassium ferrocyanide bivalent iron and ferrous iron by measuring eliminate efficiency at 0.8 g/L relative to control
Type: functional
Set-up: scale not given: the % may be the effect or the level left
In short: as §4

| SMILES | Activity [%] |
| --- | --- |
| O=C(Oc1ccc2c(c1)OCO2)c1cccc(Cl)c1Cl | 59.6 |
| O=C(Oc1ccc2c(c1)OCO2)c1ccc(Cl)cc1Cl | 68.1 |
| O=c1oc2ccc3c(c2c2ccccc12)OCO3 | 81.6 |

Assay: Antioxidant activity assessed as reduction of potassium ferricyanide trivalent iron into potassium ferrocyanide bivalent iron and ferrous iron by measuring eliminate efficiency at 0.6 g/L relative to control
Type: functional
Set-up: scale not given: the % may be the effect or the level left
In short: as §4

| SMILES | Activity [%] |
| --- | --- |
| O=C(Oc1ccc2c(c1)OCO2)c1cccc(Cl)c1Cl | 51.3 |
| O=C(Oc1ccc2c(c1)OCO2)c1ccc(Cl)cc1Cl | 58.7 |
| O=c1oc2ccc3c(c2c2ccccc12)OCO3 | 70.4 |
